From ChEMBL document CHEMBL3751743, “Synthesis and anti-cancer screening of novel heterocyclic-(2H)-1,2,3-triazoles as potential anti-cancer agents” (Medchemcomm, 2015)

Key:
[1] = Cytotoxicity against human Hs578T cells assessed as reduction of cell viability after 48 hrs by calcein-AM-based fluorescence analysis; format: functional; settings: Hs-578T
How it was run: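 Cells seeded at 3,000 per well in DMEM with 10% FBS and left overnight at 37 °C. A range of compound concentrations or vehicle was then added for 48 h. Cells were washed with DPBS pH 7.4 and loaded with 2 μM calcein-AM for 30 min at 25 °C. Fluorescence read at ex 490/em 520 nm; viability is given relative to untreated control (100%). Mean ± s.d.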

MDA-MB-231 = assay: Cytotoxicity against human MDA-MB-231 cells after 48 hrs by SRB assay; format: functional; settings: MDA-MB-231, 48 h
How it was run: (§1)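 NCI-60 five-dose screen: compounds dissolved in DMSO/H2O, tested at five 10-fold dilutions (10^-4 to 10^-8 M) for 48 h. Growth measured by sulforhodamine B optical density at time zero and after 48 h drug or vehicle exposure. Percentage growth calculated relative to control. GI50 is the molar concentration giving 50% reduction in net cell growth versus day-0 cell numbers.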

[2] = Cytotoxicity against human SW620 cells after 48 hrs by SRB assay; format: functional; settings: SW-620, 48 h; how it was run: as §1
[3] = Cytotoxicity against human OVCAR8 cells after 48 hrs by SRB assay; format: functional; settings: OVCAR-8, 48 h; how it was run: as §1
MDA-MB-468 = assay: Cytotoxicity against human MDA-MB-468 cells after 48 hrs by SRB assay; format: functional; settings: MDA-MB-468, 48 h; how it was run: as §1
CCRF-CEM = assay: Cytotoxicity against human CCRF-CEM cells after 48 hrs by SRB assay; format: functional; how it was run: as §1
U-251 = assay: Cytotoxicity against human U251 cells after 48 hrs by SRB assay; format: functional; settings: U-251, 48 h
How it was run: (§2)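 NCI-60 five-dose screen. Compounds dissolved in DMSO/H2O and tested at five 10-fold dilutions (10^-4 to 10^-8 M) for 48 h. Growth read by sulforhodamine B optical density at time zero and after 48 h of exposure to compound or vehicle. Percent growth calculated against control. GI50 is the molar concentration giving 50% reduction in net cell growth relative to cell number on day 0.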

SN12C = assay: Cytotoxicity against human SN12C cells after 48 hrs by SRB assay; format: functional; how it was run: as §1
NCI-H522 = assay: Cytotoxicity against human NCI-H522 cells after 48 hrs by SRB assay; format: functional; settings: NCI-H522, 48 h; how it was run: as §1
786-0 = assay: Cytotoxicity against human 786-0 cells after 48 hrs by SRB assay; format: functional; settings: 786-0, 48 h; how it was run: as §1
[4] = Cytotoxicity against human LOXIMVI cells after 48 hrs by SRB assay; format: functional; settings: LOX IMVI; how it was run: as §1
[5] = Cytotoxicity against human COLO205 cells after 48 hrs by SRB assay; format: functional; settings: COLO 205, 48 h; how it was run: as §1
SK-MEL-5 = assay: Cytotoxicity against human SK-MEL-5 cells after 48 hrs by SRB assay; format: functional; settings: SK-MEL-5, 48 h; how it was run: as §1
[6] = Cytotoxicity against human DU145 cells after 48 hrs by SRB assay; format: functional; settings: DU-145, 48 h; how it was run: as §1
[7] = Cytotoxicity against human HL-60(TB) cells after 48 hrs by SRB assay; format: functional; settings: HL-60, 48 h; how it was run: as §1
[8] = Cytotoxicity against human RPMI8226 cells after 48 hrs by SRB assay; format: functional; settings: RPMI-8226, 48 h; how it was run: as §1
[9] = Cytotoxicity against human UO31 cells after 48 hrs by SRB assay; format: functional; settings: UO-31, 48 h; how it was run: as §2
MCF7 = assay: Cytotoxicity against human MCF7 cells after 48 hrs by SRB assay; format: functional; settings: MCF7, 48 h; how it was run: as §1
K562 = assay: Cytotoxicity against human K562 cells after 48 hrs by SRB assay; format: functional; settings: K562, 48 h; how it was run: as §1
M14 = assay: Cytotoxicity against human M14 cells after 48 hrs by SRB assay; format: functional; settings: M14, 48 h; how it was run: as §1
[10] = Cytotoxicity against human NCI-ADR-RES cells after 48 hrs by SRB assay; format: functional; how it was run: as §1
[11] = Cytotoxicity against human Hs 578T cells after 48 hrs by SRB assay; format: functional; how it was run: as §1
A498 = assay: Cytotoxicity against human A498 cells after 48 hrs by SRB assay; format: functional; settings: A498, 48 h; how it was run: as §1
Tubulin = Tubulin (Sus scrofa, UniProt P02554+P02550); assay: Inhibition of porcine brain tubulin polymerization by spectrophotometric analysis
How it was run: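 Tubulin at 4 mg/mL in cold 80 mM PIPES pH 6.9 with 2 mM MgCl2, 0.5 mM EGTA, GTP and 10% glycerol. Compound (added as 10x stock in 50% DMSO) or DMSO was preincubated 2 min at 37 °C in a prewarmed plate. Cold tubulin was then added, and polymerization at 37 °C was followed by A340 over time. Dose-response, mean ± s.d., n=3.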

[12] = Cytotoxicity against human SF268 cells after 48 hrs by SRB assay; format: functional; settings: SF-268, 48 h; how it was run: as §1
[13] = Cytotoxicity against human SKOV3 cells after 48 hrs by SRB assay; format: functional; settings: SK-OV-3, 48 h; how it was run: as §1
NCI-H226 = assay: Cytotoxicity against human NCI-H226 cells after 48 hrs by SRB assay; format: functional; settings: NCI-H226, 48 h; how it was run: as §1
T47D = assay: Cytotoxicity against human T47D cells after 48 hrs by SRB assay; format: functional; how it was run: as §2
[14] = Cytotoxicity against human SF295 cells after 48 hrs by SRB assay; format: functional; settings: SF-295, 48 h; how it was run: as §1
NCI-H460 = assay: Cytotoxicity against human NCI-H460 cells after 48 hrs by SRB assay; format: functional; settings: NCI-H460, 48 h; how it was run: as §1
[15] = Cytotoxicity against human Caki1 cells after 48 hrs by SRB assay; format: functional; settings: CAKI-1, 48 h; how it was run: as §1
[16] = Cytotoxicity against human MOLT4 cells after 48 hrs by SRB assay; format: functional; settings: MOLT-4, 48 h; how it was run: as §1
MDA-MB-435 = assay: Cytotoxicity against human MDA-MB-435 cells after 48 hrs by SRB assay; format: functional; settings: MDA-MB-435, 48 h; how it was run: as §1
[17] = Cytotoxicity against human UACC257 cells after 48 hrs by SRB assay; format: functional; settings: UACC-257, 48 h; how it was run: as §2
[18] = Cytotoxicity against human OVCAR5 cells after 48 hrs by SRB assay; format: functional; settings: OVCAR-5, 48 h; how it was run: as §1
[19] = Cytotoxicity against human HCC2998 cells after 48 hrs by SRB assay; format: functional; settings: HCC 2998, 48 h; how it was run: as §1
SK-MEL-28 = assay: Cytotoxicity against human SK-MEL-28 cells after 48 hrs by SRB assay; format: functional; settings: SK-MEL-28, 48 h; how it was run: as §1
SR = assay: Cytotoxicity against human SR cells after 48 hrs by SRB assay; format: functional; how it was run: as §1
[20] = Cytotoxicity against human UACC62 cells after 48 hrs by SRB assay; format: functional; settings: UACC-62, 48 h; how it was run: as §2
[21] = Cytotoxicity against human TK10 cells after 48 hrs by SRB assay; format: functional; settings: TK-10, 48 h; how it was run: as §2
A549 = assay: Cytotoxicity against human A549 cells after 48 hrs by SRB assay; format: functional; settings: A549, 48 h; how it was run: as §1
[22] = Cytotoxicity against human OVCAR3 cells after 48 hrs by SRB assay; format: functional; settings: OVCAR-3, 48 h; how it was run: as §1
[23] = Cytotoxicity against human SNB75 cells after 48 hrs by SRB assay; format: functional; settings: SNB-75, 48 h; how it was run: as §1
[24] = Cytotoxicity against human SF539 cells after 48 hrs by SRB assay; format: functional; settings: SF-539, 48 h; how it was run: as §1
NCI-H23 = assay: Cytotoxicity against human NCI-H23 cells after 48 hrs by SRB assay; format: functional; settings: NCI-H23, 48 h; how it was run: as §1
[25] = Cytotoxicity against human HCT15 cells after 48 hrs by SRB assay; format: functional; settings: HCT-15, 48 h; how it was run: as §1
ACHN = assay: Cytotoxicity against human ACHN cells after 48 hrs by SRB assay; format: functional; how it was run: as §1
SK-MEL-2 = assay: Cytotoxicity against human SK-MEL-2 cells after 48 hrs by SRB assay; format: functional; settings: SK-MEL-2, 48 h; how it was run: as §1
[26] = Cytotoxicity against human BT549 cells after 48 hrs by SRB assay; format: functional; settings: BT-549, 48 h; how it was run: as §1
[27] = Cytotoxicity against human SNB19 cells after 48 hrs by SRB assay; format: functional; settings: SNB-19, 48 h; how it was run: as §1
[28] = Cytotoxicity against human RXF393 cells after 48 hrs by SRB assay; format: functional; settings: RXF 393, 48 h; how it was run: as §1
HT-29 = assay: Cytotoxicity against human HT-29 cells after 48 hrs by SRB assay; format: functional; settings: HT-29, 48 h; how it was run: as §1
KM12 = assay: Cytotoxicity against human KM12 cells after 48 hrs by SRB assay; format: functional; settings: KM12, 48 h; how it was run: as §1
[29] = Cytotoxicity against human OVCAR4 cells after 48 hrs by SRB assay; format: functional; settings: OVCAR-4, 48 h; how it was run: as §1
[30] = Cytotoxicity against human HCT116 cells after 48 hrs by SRB assay; format: functional; settings: HCT-116, 48 h; how it was run: as §1
[31] = Cytotoxicity against human PC3 cells after 48 hrs by SRB assay; format: functional; settings: PC-3, 48 h; how it was run: as §1

In the case of `COc1cc(OC)cc(-c2n[nH]nc2-c2cc3ccccc3s2)c1`, the GI50 [1] is reported as 65 nM.
`COc1cc(-c2n[nH]nc2-c2c[nH]c3ccccc23)cc(OC)c1OC` showed a GI50 (MDA-MB-231) of 89 nM, a GI50 [2] of 43 nM and a GI50 [3] of 1160 nM. The GI50 (MDA-MB-468) was 42 nM, the GI50 (CCRF-CEM) was 48 nM and the GI50 (U-251) was 59 nM. The GI50 (SN12C) was 1390 nM, the GI50 (NCI-H522) was 21 nM and the GI50 (786-0) was 35 nM. It also gave a GI50 [4] of 71 nM, a GI50 [5] of 34 nM and a GI50 (SK-MEL-5) of 43 nM. It also gave a GI50 [6] of 90 nM, a GI50 [7] of 46 nM and a GI50 [8] of 90 nM. For the same compound, the GI50 [9] was 87 nM, the GI50 (MCF7) was 29 nM and the GI50 (K562) was 53 nM. The GI50 (M14) was 36 nM, the GI50 [10] was 34 nM and the GI50 [11] was 42 nM. The GI50 (A498) was 35 nM, the IC50 (Tubulin) was 18500 nM and the GI50 [12] was 71 nM. It also gave a GI50 [13] of 42 nM, a GI50 (NCI-H226) of 390 nM and a GI50 (T47D) of 48 nM. The GI50 [14] was 32 nM, the GI50 (NCI-H460) was 42 nM and the GI50 [15] was 44 nM. The GI50 [16] was 160 nM, the GI50 (MDA-MB-435) was 14 nM and the GI50 [17] was 13900 nM. For the same compound, the GI50 [18] was 381 nM, the GI50 [19] was 440 nM and the GI50 (SK-MEL-28) was 112 nM. It also gave a GI50 (SR) of 90 nM, a GI50 [20] of 43 nM and a GI50 [21] of 1390 nM. The GI50 (A549) was 90 nM, the GI50 [22] was 33 nM and the GI50 [23] was 30 nM. For the same compound, the GI50 [24] was 31 nM, the GI50 (NCI-H23) was 270 nM and the GI50 [25] was 35 nM. The GI50 (ACHN) was 43 nM, the GI50 (SK-MEL-2) was 30 nM and the GI50 [26] was 28 nM. It also gave a GI50 [27] of 61 nM, a GI50 [28] of 164 nM and a GI50 (HT-29) of 33 nM. The GI50 (KM12) was 45 nM, the GI50 [29] was 1160 nM and the GI50 [30] was 41 nM. For the same compound, the GI50 [31] was 44 nM.
